Active and inactive are the calls of the source.
Legend:
Cannabinoid receptor 1 [1] = target: T1, Cannabinoid receptor 1 (Homo sapiens, UniProt P21554); assay: Displacement of [3H]-CP55940 from human CB1 receptor
Outline: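 Radioligand displacement used [3H]-CP55940 as tracer in heterologous competition binding. Unlabeled reference ligands defined nonspecific binding. Ki was calculated by Cheng–Prusoff.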

Rattus norvegicus [2] = assay: Antiallodynic activity in SNE-induced mechanical allodynia naive Sprague-Dawley rat model assessed as […] in hindpaw ipsilateral withdrawal threshold at 0.6 mg/kg, ip preincubated for 3 hrs followed by SNE addition in presence of tert-Butyl-4-[5-(4-Chlorophenyl)-1-(2,4-dichlorophenyl)-4- methyl-1H-pyrazole-3-amido]piperidine-1-carboxylate; format: functional, organism-based
Outline: (§1)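 SNE rats were given the test agonist ip alone, or 30 min after pretreatment with a selective CB1R or CB2R antagonist, with sessions at 3-day intervals. Ipsilateral hindpaw withdrawal threshold was measured by digital von Frey (4 readings per paw averaged). Tests were blinded.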

[3] = Half life in naive Sprague-Dawley rat at 0.3 mg/kg, ip by LC/MS/MS analysis; format: ADME, organism-based; conditions: in vivo
Outline: (§2)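 Male Sprague–Dawley rats given a single ip injection (drug in 50/50 DMSO:Cremophor EL, diluted in sterile saline, 1.5 mL/kg). Tail-vein blood (~110 μL) drawn at intervals after brief restraint, centrifuged, plasma stored −20 °C. Quantified by LC-MS/MS against standard curves prepared in samples from untreated animals; n = 3 rats.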

Rattus norvegicus [4] = assay: Antiallodynic activity in SNE-induced mechanical allodynia naive Sprague-Dawley rat model assessed as decrease in hindpaw ipsilateral withdrawal threshold at 0.6 mg/kg, ip preincubated for 3 hrs followed by SNE addition in presence of rimonabant; format: functional, organism-based; outline: as §1
Cannabinoid receptor 2 = Cannabinoid receptor 2 (Homo sapiens, UniProt P34972); assay: Agonist activity at human CB2R expressed in CHO cells by Ca2+ flux assay; format: functional, cell-based
Chain of Cannabinoid receptor 2 (P34972 whole entry): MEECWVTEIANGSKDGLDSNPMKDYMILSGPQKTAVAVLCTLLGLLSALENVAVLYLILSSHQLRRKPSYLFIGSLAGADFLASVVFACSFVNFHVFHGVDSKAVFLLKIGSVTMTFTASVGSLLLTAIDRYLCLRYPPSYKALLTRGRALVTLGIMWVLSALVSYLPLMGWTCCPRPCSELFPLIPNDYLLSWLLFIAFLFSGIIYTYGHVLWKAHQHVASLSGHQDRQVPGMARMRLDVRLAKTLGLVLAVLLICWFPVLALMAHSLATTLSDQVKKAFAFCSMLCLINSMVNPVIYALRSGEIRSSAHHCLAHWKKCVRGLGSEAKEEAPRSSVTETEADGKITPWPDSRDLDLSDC
Outline: (§3)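 CHO cells stably co-expressing human CB1 or CB2 with Gαq16 were seeded at 40000/well and grown 24 h at 37 °C. They were loaded 1 h at 37 °C with Fluo-4 AM (2 μM final) in HBSS/20 mM HEPES/1% BSA/probenecid. Agonist was added after ~17 s baseline, and fluorescence (ex 488/em 525) was read each 1 s for 60 s. Runs were done 3–6 times; mean ± SEM.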

Rattus norvegicus [5] = assay: Increase in SNE-induced hindpaw contralateral withdrawal threshold in naive Sprague-Dawley rat at 0.3 mg/kg, ip incubated for 3 hrs followed by SNE addition; format: organism-based; conditions: in vivo
Outline: (§4)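 Male Sprague–Dawley rats received unilateral sciatic nerve entrapment. Testing began 8 days post-surgery at 3-day intervals, dosed ip in DMSO/Cremophor EL/saline. Hindpaw withdrawal threshold (g) was read with a digital von Frey meter, 4 readings per paw at 30 s spacing, averaged. Reads were taken 1 h before and 3, 6, 24 and 48 h after dosing; n = 8; blinded; one-way RM ANOVA.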

Rattus norvegicus [6] = assay: Analgesic activity in naive Sprague-Dawley rat assessed as tail flick latency at 0.1 to 10 mg/kg administered through oral gavage up to 48 hrs by tail-flick assay; format: functional, organism-based
Outline: (§5)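 Naïve male Sprague–Dawley rats were dosed ip (DMSO/Cremophor EL/saline) or by gavage (DMSO in 20% condensed milk). Radiant heat was aimed 3 cm from the tail tip and latency timed by photocell. Baseline was set to ~5–7 s with a 25 s cutoff. Testing ran 1 h pre-dose and up to 48 h after. Peak effect was taken minus vehicle; n = 6–8; blinded.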

[7] = Toxicity in naive Sprague-Dawley rat assessed as motor incoordination at 0.3 mg/kg, ip after 2 to 48 hrs by rotarod test; format: organism-based; conditions: in vivo
Outline: (§6)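 Rats were trained 72 h earlier (3 sessions, 24 h apart) to stay ≥180 s on an accelerating rotarod (4–40 rev over 5 min). Time on rod was recorded to a 3 min cutoff, 1 h pre-dose and 2, 6, 24 and 48 h after ip or oral gavage dosing. Values are peak effect minus vehicle; n = 6–8; blinded.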

Rattus norvegicus [8] = assay: Antiallodynic activity in SNE-induced mechanical allodynia naive Sprague-Dawley rat model assessed as […] in hindpaw ipsilateral withdrawal threshold at 3 mg/kg, po preincubated for 3 hrs followed by SNE addition; format: functional, organism-based
Outline: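 SNE rats were dosed by oral gavage (drug in DMSO diluted in 20% sweetened condensed milk, 16 mL/kg). Ipsilateral/contralateral hindpaw withdrawal thresholds were measured by digital von Frey, 4 readings per paw averaged, before and at intervals after dosing. n = 8 rats; blinded; one-way RM ANOVA against predrug values.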

[9] = Toxicity in naive Sprague-Dawley rat assessed as motor incoordination at 10 mg/kg administered through oral gavage after 2 to 48 hrs by rotarod test; format: organism-based; conditions: in vivo; outline: as §6
[10] = AUC in naive Sprague-Dawley rat at 0.3 mg/kg, ip by LC/MS/MS analysis; format: ADME, organism-based; conditions: in vivo; outline: as §2
[11] = Metabolic stability in Sprague-Dawley rat plasma assessed as compound remaining at 10 uM measured at 1 hr by LC/MS analysis; format: ADME, cell-free
Outline: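 Compound (10 μM final, from 1 mM ethanol stock) was incubated in male Sprague–Dawley rat plasma at 37 °C. Aliquots taken at 0, 30 and 60 min were extracted with 3 volumes methanol and centrifuged. Supernatants were analysed by LC/MS.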

[12] = Toxicity in naive Sprague-Dawley rat assessed as immobility at 10 mg/kg administered through oral gavage after 2 to 48 hrs by catalepsy ring test; format: organism-based; conditions: in vivo
Outline: (§7)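 In the ring immobility test, forepaws were placed on a 12 cm horizontal ring with hindpaws just touching the bench. Time to move off was recorded, 100 s cutoff. Testing was pre-dose and 2, 6, 24 and 48 h after ip or oral gavage dosing. Values are peak effect minus vehicle; n = 6–8; blinded.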

[13] = Ratio of drug level in brain to plasma in naive Sprague-Dawley rat at 0.3 mg/kg, ip after 75 mins; format: ADME, organism-based; conditions: read-out: BPR
Outline: (§8)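 Samples taken from 3 rats ~75 min after ip dosing. CSF (100–150 μL) was taken from the cisterna magna under isoflurane. Brain was removed after pentobarbital anesthesia and cold-saline intracardiac perfusion. Plasma came from tail-vein blood. Drug was measured by LC-MS/MS against standard curves made in untreated-animal matrix, and the ratio was taken to plasma.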

[14] = Toxicity in naive Sprague-Dawley rat assessed as hypothermia at 10 mg/kg administered through oral gavage after 2 to 48 hrs by core temperature test; format: organism-based; conditions: in vivo
Outline: (§9)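 Naïve rats were acclimated to a restrainer (two 5-min sessions 20 min apart). Core temperature was taken before and 2, 6, 24 and 48 h after ip (DMSO/Cremophor EL/saline) or oral gavage (DMSO in 20% condensed milk) dosing. Dose-response points are mean peak effect minus vehicle; n = 6–8 rats; blinded.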

Rattus norvegicus [15] = assay: Antiallodynic activity in SNE-induced mechanical allodynia naive Sprague-Dawley rat model assessed as reversible […] in hindpaw ipsilateral withdrawal threshold at 0.3 mg/kg, ip preincubated for 3 hrs followed by SNE addition; format: functional, organism-based; outline: as §4
[16] = Toxicity in naive Sprague-Dawley rat assessed as immobility at 0.3 mg/kg, ip after 2 to 48 hrs by catalepsy ring test; format: organism-based; conditions: in vivo; outline: as §7
Rattus norvegicus [17] = assay: Analgesic activity in naive Sprague-Dawley rat assessed as increase in tail flick latency at 0.3 mg/kg, ip up to 48 hrs by tail-flick assay; format: functional, organism-based; outline: as §5
Rattus norvegicus [18] = assay: Antiallodynic activity in SNE-induced mechanical allodynia naive Sprague-Dawley rat model assessed as decrease in hindpaw ipsilateral withdrawal threshold at 0.6 mg/kg, ip preincubated for 3 hrs followed by SNE addition in presence of SR144528; format: functional, organism-based; outline: as §1
[19] = Toxicity in naive Sprague-Dawley rat assessed as hypothermia at 0.3 mg/kg, ip after 2 to 48 hrs by core temperature test; format: organism-based; conditions: in vivo; outline: as §9
[20] = Metabolic stability in Sprague-Dawley rat liver S9 fraction assessed as compound remaining at 10 uM measured at 1 hr by LC/MS analysis; format: ADME, subcellular; conditions: s9, 1 h
Outline: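 Compound (10 μM final, from 1 mM ethanol stock) was incubated at 37 °C in male Sprague–Dawley rat liver S9 (1 mg protein/mL). The mix held an NADPH-regenerating system (1 mM NADP, 5 mM glucose 6-phosphate, 1 U/mL G6PDH) in 50 mM KPO4 pH 7.4 with 3 mM MgCl2, preincubated 5 min. Samples at 0–120 min were methanol-extracted and analysed by LC/MS.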

[21] = Cmax in naive naive Sprague-Dawley rat at 0.3 mg/kg, ip by LC/MS/MS analysis; format: ADME, organism-based; parameters: dose 0.3 mg/kg, route intraperitoneal; conditions: in vivo; outline: as §2
Cannabinoid receptor 1 [22] = target: T1, Cannabinoid receptor 1; assay: Agonist activity at human CB1R expressed in CHO cells by Ca2+ flux assay; format: functional, cell-based; outline: as §3
Rattus norvegicus [23] = assay: Antiallodynic activity in SNE-induced mechanical allodynia naive Sprague-Dawley rat model assessed as decrease in hindpaw ipsilateral withdrawal threshold at 0.6 mg/kg, ip preincubated for 3 hrs followed by SNE addition in presence of SR141716; format: functional, organism-based; outline: as §1
[24] = Ratio of drug level in cerebrospinal fluid to plasma in naive Sprague-Dawley rat at 0.3 mg/kg, ip after 75 mins; format: ADME, organism-based, CSF/Plasma; outline: as §8
Cannabinoid receptor 1 [25] = target: Cannabinoid receptor 1 (Rattus norvegicus, UniProt P20272); assay: Displacement of [3H]-CP55940 from rat CB1 receptor
Chain of Cannabinoid receptor 1 (Rattus norvegicus, UniProt P20272) (P20272 whole entry): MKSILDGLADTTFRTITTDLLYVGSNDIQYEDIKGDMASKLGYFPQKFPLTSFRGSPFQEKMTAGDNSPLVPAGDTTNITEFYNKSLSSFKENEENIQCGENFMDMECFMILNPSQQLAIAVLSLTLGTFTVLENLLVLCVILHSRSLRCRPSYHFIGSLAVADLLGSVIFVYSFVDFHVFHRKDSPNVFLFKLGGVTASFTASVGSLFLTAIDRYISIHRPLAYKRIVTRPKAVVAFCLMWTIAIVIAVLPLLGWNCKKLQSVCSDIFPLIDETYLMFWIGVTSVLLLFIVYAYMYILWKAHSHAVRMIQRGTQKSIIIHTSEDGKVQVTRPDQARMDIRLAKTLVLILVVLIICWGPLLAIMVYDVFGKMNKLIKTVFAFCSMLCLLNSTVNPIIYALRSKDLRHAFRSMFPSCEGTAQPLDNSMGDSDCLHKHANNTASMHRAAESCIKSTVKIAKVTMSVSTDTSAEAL

[26] = Toxicity in naive Sprague-Dawley rat assessed as immobility at 0.1 to 10 mg/kg administered through oral gavage after 2 to 48 hrs by catalepsy ring test; format: organism-based; conditions: in vivo; outline: as §7
[27] = Toxicity in naive Sprague-Dawley rat assessed as hypothermia at 0.1 to 10 mg/kg administered through oral gavage after 2 to 48 hrs by core temperature test; format: organism-based; conditions: in vivo; outline: as §9
[28] = Toxicity in naive Sprague-Dawley rat assessed as motor incoordination at 0.1 to 10 mg/kg administered through oral gavage after 2 to 48 hrs by rotarod test; format: organism-based; conditions: in vivo; outline: as §6
[29] = Efflux ratio of permeability in MDCK cells expressing mdr1 at 10 uM by mass spectroscopic analysis; format: ADME, cell-based, Canis lupus familiaris; conditions: dog
Outline: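 MDCK-mdr1 monolayers were grown 4 days on Transwell filters in DMEM/F12 with 10% FBS. Compound (10 μM) was added apically in HBSS with 25 mM D-glucose, HEPES pH 7.4, and incubated 1 h at 37 °C. Apical and basal samples were quantified by LC-MS/MS (MRM). Values are the average of 2–3 measurements.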

[30] = Toxicity in naive Sprague-Dawley rat assessed as immobility at 0.01 mg/kg, ip by after 2 to 48 hrs by catalepsy ring test; format: organism-based; conditions: in vivo; outline: as §7
[31] = Toxicity in naive Sprague-Dawley rat assessed as hypothermia at 0.01 mg/kg, ip after 2 to 48 hrs by core temperature test; format: organism-based; conditions: in vivo; outline: as §9
[32] = Toxicity in naive Sprague-Dawley rat assessed as motor incoordination at 0.01 mg/kg, ip after 2 to 48 hrs by rotarod test; format: organism-based; conditions: in vivo; outline: as §6
Rattus norvegicus [33] = assay: Analgesic activity in naive Sprague-Dawley rat assessed as tail flick latency at 0.01 mg/kg, ip up to 48 hrs by tail-flick assay; format: functional, organism-based; outline: as §5

T1 sequence (P21554 whole entry): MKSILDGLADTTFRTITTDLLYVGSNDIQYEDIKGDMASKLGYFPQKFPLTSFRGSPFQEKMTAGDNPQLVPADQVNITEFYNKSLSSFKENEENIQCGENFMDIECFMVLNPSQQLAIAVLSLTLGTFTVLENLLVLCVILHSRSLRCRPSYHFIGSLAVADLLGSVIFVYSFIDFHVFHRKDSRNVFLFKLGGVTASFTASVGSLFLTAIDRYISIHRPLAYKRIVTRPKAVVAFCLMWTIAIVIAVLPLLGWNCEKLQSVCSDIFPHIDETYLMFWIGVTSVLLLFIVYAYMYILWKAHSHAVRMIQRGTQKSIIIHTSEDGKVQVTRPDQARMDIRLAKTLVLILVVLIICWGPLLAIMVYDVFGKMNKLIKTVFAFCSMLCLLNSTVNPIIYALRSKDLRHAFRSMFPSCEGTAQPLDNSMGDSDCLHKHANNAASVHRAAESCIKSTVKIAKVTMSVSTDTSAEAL

| Structure (SMILES) | Ki (Cannabinoid receptor 1 [1]) | EC50 (Cannabinoid receptor 2) | Emax (Cannabinoid receptor 2) | Activity (Rattus norvegicus [6]) | Stability [11] | Activity (Rattus norvegicus [17]) | Stability [20] | EC50 (Cannabinoid receptor 1 [22]) | Emax (Cannabinoid receptor 1 [22]) | further results |
| --- | --- | --- | --- | --- | --- | --- | --- | --- | --- | --- |
| O=C(O)CCCn1cc(C(=O)c2cccc3ccccc23)c2ccccc21 | > 10000 nM |  |  |  |  |  |  |  |  |  |
| CCCc1ccc(/C=C2\C=C(CCN3CCOCC3)c3ccccc32)c2ccccc12 |  | 94 nM | 69% | Active | 92% | Active | 37% | 182 nM | 108% | Activity (Rattus norvegicus [2]): inactive; half-life [3]: 7.2 h; Activity (Rattus norvegicus [4]): inactive; Activity (Rattus norvegicus [5]): Toxic; Activity [7]: Non-Toxic; Activity (Rattus norvegicus [8]): Active; Activity [9]: Non-Toxic; AUC [10]: 112 ng·h/mL; Activity [12]: Non-Toxic; Kp at 1.25 h [13]: 0.182; Activity [14]: Non-Toxic; Activity (Rattus norvegicus [15]): Active; Activity [16]: Non-Toxic; Activity (Rattus norvegicus [18]): Active; Activity [19]: Non-Toxic; Cmax [21]: 11.9 ng/mL; Activity (Rattus norvegicus [23]): inactive; Kp at 1.25 h [24]: 0.001 |
| C1=C(CCN2CCOCC2)c2ccccc2/C1=C/c1ccco1 | > 10000 nM |  |  |  |  |  |  |  |  |  |
| COc1ccc(C(=O)c2c(C)n(CCN3CCOCC3)c3ccccc23)cc1 [PRAVADOLINE] |  |  |  |  |  |  |  |  |  | Ki (Cannabinoid receptor 1 [25]): 2510 nM |
| CCCCCn1cc(C(=O)c2cccc3ccccc23)c2cccc(F)c21 |  |  |  |  | 97% |  | 50% | 104 nM | 79% |  |
| COc1ccc(C(=O)c2c(C)n(CC[N+]3(C)CCOCC3)c3ccccc23)cc1 | > 10000 nM |  |  |  |  |  |  |  |  |  |
| CCc1ccc(/C=C2\C=C(CCN3CCOCC3)c3ccccc32)c2ccccc12 |  | 163 nM | 59% | Active |  | Active |  | 141 nM | 121% | Activity [26]: Non-Toxic; Activity [27]: Non-Toxic; Activity [28]: Non-Toxic |
| C1=C(CCN2CCOCC2)c2ccccc2/C1=C/c1cccc2ccccc12 |  | 138 nM | 27% |  | 98.5% |  | 22.5% | 257 nM | 103% | Ratio [29]: 0.001; Activity (Rattus norvegicus [15]): Active |
| CCCCCCC(C)(C)c1cc(O)c2c(c1)OC(C)(C)[C@@H]1CC=C(CO)C[C@@H]21 |  |  |  | Active |  | Active |  |  |  | Activity [30]: Toxic; Activity [31]: Toxic; Activity [32]: Toxic; Activity (Rattus norvegicus [33]): Active |
| C1=C(CCN2CCOCC2)c2ccccc2/C1=C/c1ccc2c3c(cccc13)CC2 |  | 594 nM | 20% |  |  |  |  |  |  | Ratio [29]: 0.0014 |
